The values that follow come from article PMC4120670 (Kidney International, 2014).

Data set [1] addresses T1, MATE1 (Homo sapiens, UniProt Q96FL8).
T1 sequence (Q96FL8 1-570): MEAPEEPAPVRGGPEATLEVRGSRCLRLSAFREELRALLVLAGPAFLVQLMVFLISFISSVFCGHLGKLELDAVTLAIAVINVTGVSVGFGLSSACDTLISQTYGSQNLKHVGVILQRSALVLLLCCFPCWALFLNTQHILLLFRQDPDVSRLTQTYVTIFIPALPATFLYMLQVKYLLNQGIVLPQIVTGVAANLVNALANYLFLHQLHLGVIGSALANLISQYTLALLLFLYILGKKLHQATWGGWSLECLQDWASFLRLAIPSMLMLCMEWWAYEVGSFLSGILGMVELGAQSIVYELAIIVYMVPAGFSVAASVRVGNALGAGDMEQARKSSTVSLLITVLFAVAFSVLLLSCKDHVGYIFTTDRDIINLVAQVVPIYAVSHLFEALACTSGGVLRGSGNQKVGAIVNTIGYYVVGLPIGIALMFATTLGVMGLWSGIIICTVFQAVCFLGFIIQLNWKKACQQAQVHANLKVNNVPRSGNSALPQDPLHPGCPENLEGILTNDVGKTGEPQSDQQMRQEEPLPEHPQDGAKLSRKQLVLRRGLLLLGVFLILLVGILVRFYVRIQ
As to the kind of experiment: Inhibition of MATE1-mediated creatinine transport. Format: cell-based.

The conditions of data set [2]: clinical plasma concentration; cited from earlier work.
Data set [3] concerns the target T2, OAT3 (Homo sapiens, UniProt Q8TCC7).
T2 sequence (Q8TCC7 1-542): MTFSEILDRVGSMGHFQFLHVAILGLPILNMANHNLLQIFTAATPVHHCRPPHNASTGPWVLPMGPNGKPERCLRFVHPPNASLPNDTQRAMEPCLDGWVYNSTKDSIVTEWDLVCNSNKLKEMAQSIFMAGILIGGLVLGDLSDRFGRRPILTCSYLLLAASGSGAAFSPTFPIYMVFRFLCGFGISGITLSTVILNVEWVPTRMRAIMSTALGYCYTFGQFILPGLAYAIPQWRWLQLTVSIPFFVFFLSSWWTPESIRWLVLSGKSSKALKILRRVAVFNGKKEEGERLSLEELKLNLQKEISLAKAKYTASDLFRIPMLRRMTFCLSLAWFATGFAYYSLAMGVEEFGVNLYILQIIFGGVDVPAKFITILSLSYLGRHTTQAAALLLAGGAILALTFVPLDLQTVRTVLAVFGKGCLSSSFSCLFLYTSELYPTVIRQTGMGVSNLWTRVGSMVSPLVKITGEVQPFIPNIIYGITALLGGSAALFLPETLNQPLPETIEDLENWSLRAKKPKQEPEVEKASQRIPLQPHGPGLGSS
The conditions noted are these: cobicistat 1 μmol/l; HEK293; diclofenac or probenecid 90 μmol/l.

Data set [4] addresses T3, MATE2-K (Homo sapiens, UniProt Q86VL8). Briefly: Inhibition of MATE2-K transport of tetraethylammonium. Format: cell-based.
Data set [5] concerns the target T4, OAT2 (Homo sapiens, UniProt Q9Y694).
T4 sequence (Q9Y694 1-548): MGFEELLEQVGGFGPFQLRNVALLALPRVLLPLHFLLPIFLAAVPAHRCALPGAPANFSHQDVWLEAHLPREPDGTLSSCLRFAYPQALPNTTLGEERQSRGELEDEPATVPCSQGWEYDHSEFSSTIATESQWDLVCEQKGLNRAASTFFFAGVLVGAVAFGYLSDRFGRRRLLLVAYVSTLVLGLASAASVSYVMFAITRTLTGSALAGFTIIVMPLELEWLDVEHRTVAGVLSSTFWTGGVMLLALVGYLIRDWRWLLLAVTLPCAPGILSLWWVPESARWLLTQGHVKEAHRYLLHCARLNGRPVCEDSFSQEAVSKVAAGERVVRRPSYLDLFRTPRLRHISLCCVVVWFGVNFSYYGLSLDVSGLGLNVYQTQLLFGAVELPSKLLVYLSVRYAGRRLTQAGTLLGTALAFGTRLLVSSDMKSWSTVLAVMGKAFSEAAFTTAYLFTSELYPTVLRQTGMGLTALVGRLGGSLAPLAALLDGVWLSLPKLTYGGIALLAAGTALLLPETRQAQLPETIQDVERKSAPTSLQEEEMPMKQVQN
As to the kind of experiment: Inhibition of OAT2 transport of 3′,5′-cyclic GMP. The data set is classed as cell-based.

The target of data set [6] is T1, MATE1. As to the kind of experiment: Inhibition of MATE1 transport of tetraethylammonium. Format: cell-based.
Data set [7] has as its system human primary proximal tubule cells. As to the kind of experiment: Cobicistat uptake in fresh isolated primary proximal tubule cells. Format: cell-based. The note with it: cobicistat 1 μmol/l; cimetidine 1500 μmol/l or probenecid 90 μmol/l.
For data set [8] the following is noted: cited from earlier work.
For data set [9] the following is noted: more modest effects, clinical; cited from earlier work.
Data set [10] addresses T5, OCT3 (Homo sapiens, UniProt O75751).
T5 sequence (O75751 1-556): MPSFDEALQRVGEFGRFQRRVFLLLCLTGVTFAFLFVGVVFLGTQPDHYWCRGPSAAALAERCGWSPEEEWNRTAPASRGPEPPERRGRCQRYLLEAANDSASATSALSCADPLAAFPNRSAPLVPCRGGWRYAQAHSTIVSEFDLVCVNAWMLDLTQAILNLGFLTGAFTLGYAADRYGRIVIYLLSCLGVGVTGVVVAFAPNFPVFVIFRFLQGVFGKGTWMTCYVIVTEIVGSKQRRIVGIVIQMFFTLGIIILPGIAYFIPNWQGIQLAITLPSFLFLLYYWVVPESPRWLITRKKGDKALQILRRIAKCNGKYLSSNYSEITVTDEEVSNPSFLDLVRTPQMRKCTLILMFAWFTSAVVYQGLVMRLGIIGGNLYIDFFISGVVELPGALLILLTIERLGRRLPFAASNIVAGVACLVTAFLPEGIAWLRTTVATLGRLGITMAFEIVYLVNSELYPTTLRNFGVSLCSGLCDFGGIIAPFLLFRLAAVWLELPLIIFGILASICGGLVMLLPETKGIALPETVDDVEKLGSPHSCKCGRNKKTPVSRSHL
Briefly: Inhibition of OCT3 transport of 1-methyl-4-phenylpyridinium. The data set is classed as cell-based. The note with it: for Concentration-dependent inhibition of OCT3-dependent transport: model substrate, curve could not be generated.

In data set [11] the target is T6, OCT2 (Homo sapiens, UniProt O15244).
T6 sequence (O15244 1-555): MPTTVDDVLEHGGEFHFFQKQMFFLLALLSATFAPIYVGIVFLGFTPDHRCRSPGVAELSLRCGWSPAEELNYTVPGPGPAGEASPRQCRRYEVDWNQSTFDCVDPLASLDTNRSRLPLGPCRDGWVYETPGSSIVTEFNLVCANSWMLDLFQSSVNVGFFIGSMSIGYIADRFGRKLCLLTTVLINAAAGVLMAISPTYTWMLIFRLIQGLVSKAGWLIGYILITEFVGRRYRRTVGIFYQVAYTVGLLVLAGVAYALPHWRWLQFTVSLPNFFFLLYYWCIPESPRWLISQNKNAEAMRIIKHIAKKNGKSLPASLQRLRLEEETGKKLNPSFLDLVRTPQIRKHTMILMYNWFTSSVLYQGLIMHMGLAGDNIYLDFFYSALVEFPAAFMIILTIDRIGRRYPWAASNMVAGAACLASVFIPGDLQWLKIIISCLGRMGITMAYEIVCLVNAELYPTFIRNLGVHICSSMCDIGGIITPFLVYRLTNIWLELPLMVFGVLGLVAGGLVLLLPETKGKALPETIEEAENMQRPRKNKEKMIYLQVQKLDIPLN
As to the kind of experiment: Cobicistat uptake in MDCKII cells transfected with OCT2. Format: cell-based. The note with it: cobicistat 1 μmol/l; vs nontransfected MDCKII cells; 5% bovine serum albumin.

Data set [12] concerns the target T6, OCT2. Briefly: Inhibition of OCT2 transport of tetraethylammonium. The data set is classed as cell-based.
Data set [13] deals with T6, OCT2. Briefly: Inhibition of OCT2-dependent metformin transport. The data set is classed as cell-based.
In data set [14] the test system is MATE2-K. The note with it: read-out: Ki MATE2-K; cited from earlier work.
The conditions of data set [15]: most prominent effects, clinical; cited from earlier work.
Data set [16] deals with MATE1. The note with it: read-out: Ki MATE1; cited from earlier work.
The target of data set [17] is T4, OAT2. As to the kind of experiment: Creatinine transport by OAT2 in transiently transfected MDCKII cells. Format: cell-based.
In data set [18] the target is T2, OAT3. The data set is classed as cell-based. The note with it: transiently transfected HEK293 cells; data not shown.
Data set [19] has as its target T1, MATE1. As to the kind of experiment: Creatinine transport by MATE1 in transiently transfected MDCKII cells. The data set is classed as cell-based. Summed up: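 Transiently transfected polarized MDCKII cells were preincubated 20 min in Hank's balanced salt solution with 30 mmol/l NH4Cl. Uptake was started by adding creatinine, 31 μmol/l to 20 mmol/l, to the chamber matching the transporter's apical or basolateral expression. Cells were washed four times with ice-cold PBS and extracted in 1:1 acetonitrile:water. Intracellular substrate was counted radiometrically. Kinetic constants were fitted from concentration dependence over n⩾3 independent experiments.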

For data set [20], the target named is T2, OAT3. The note with it: human OAT3, transiently transfected HEK293 cells; cited from earlier work.
For data set [21], the target named is T3, MATE2-K. As to the kind of experiment: Creatinine transport by MATE2-K in transiently transfected MDCKII cells. The data set is classed as cell-based.

T3 sequence (Q86VL8 1-566 isoform Q86VL8-3): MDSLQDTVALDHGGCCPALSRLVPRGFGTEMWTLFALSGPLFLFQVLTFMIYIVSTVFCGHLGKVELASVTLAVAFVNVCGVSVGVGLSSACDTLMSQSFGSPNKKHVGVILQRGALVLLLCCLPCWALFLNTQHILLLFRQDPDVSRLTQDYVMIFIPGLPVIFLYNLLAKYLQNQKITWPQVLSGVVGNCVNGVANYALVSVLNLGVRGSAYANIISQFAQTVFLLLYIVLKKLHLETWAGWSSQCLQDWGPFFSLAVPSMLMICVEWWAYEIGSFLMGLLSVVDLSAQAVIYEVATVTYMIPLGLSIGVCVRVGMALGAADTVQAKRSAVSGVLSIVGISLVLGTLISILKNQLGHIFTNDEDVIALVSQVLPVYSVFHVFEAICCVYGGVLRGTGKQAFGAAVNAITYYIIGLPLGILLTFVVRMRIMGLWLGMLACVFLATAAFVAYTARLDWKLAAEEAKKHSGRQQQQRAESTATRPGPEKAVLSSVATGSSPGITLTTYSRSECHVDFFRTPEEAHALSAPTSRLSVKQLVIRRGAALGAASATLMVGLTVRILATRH

What is called IC50 is the point on the concentration scale where inhibition reaches its midpoint. In the case of `CC(C)c1nc(CN(C)C(=O)N[C@@H](CCN2CCOCC2)C(=O)N[C@H](CC[C@H](Cc2ccccc2)NC(=O)OCc2cncs2)Cc2ccccc2)cs1` [Cobicistat, cobicistat], the IC50 in data set [1] was 990 nM; in data set [4], 33500 ± 4200 nM; in [5] it was over 100000 nM; in data set [6], 1870 ± 220 nM; in [10], over 100000 nM; in data set [12], 24000 ± 4600 nM. In [2], the “Bound to plasma proteins” value was “over 90%”. Moreover, the “Inhibitor-sensitive accumulation in cells transfected with OAT3” value in [3] was “no inhibitor-sensitive accumulation”. Also, the “Transporter-dependent uptake in primary proximal tubule cells” value in data set [7] was “small but reproducible decreases in accumulation in the presence of the transport inhibitors cimetidine or probenecid”. Moreover, the Maximum plasma concentration in data set [8] (clinical) is 1.4 µmol/L. The Renal elimination result in data set [8] (in humans) is listed as “approximately 8%”. Further, the Serum creatinine increases in data set [9] is about 0.1 mg/dL. The “Concentration-dependent inhibition of OCT3-dependent transport” value in data set [10] is listed as “lack of concentration-dependent inhibition”. Moreover, the “Increase in cobicistat accumulation in cells transfected with OCT2” value in data set [11] worked out at 2.9 fold.

As for `C[C@@H]1CCO[C@H]2Cn3cc(C(=O)NCc4ccc(F)cc4F)c(=O)c(O)c3C(=O)N12` [Dolutegravir, dolutegravir], the IC50 was over 100000 nM in [4]; 110 nM in data set [13]; over 100000 nM in data set [5]; 4670 ± 1110 nM in data set [6]; over 100000 nM in data set [10]; 66 ± 3 nM in data set [12]. In addition, the “Concentration-dependent inhibition of OAT2-dependent transport” value in data set [5] (model substrate, curve could not be generated) is “lack of concentration-dependent inhibition”. Also, in data set [9], the Serum creatinine increases was about 0.1 mg/dL. For the same compound, in data set [10], the “Concentration-dependent inhibition of OCT3-dependent transport” value is given as “lack of concentration-dependent inhibition”.

By Ki is commonly meant a measure of affinity in units of concentration, obtained from inhibition or displacement. Consider `CCc1nc(N)nc(N)c1-c1ccc(Cl)cc1` [Pyrimethamine, pyrimethamine], for which the Ki was 59 nM in [14] and 93 nM in [16]. Also, the “Decreases in creatinine clearance” value in [15] was 15–34 ml/min per 1.73 m^2.

One may read the Km as the concentration of substrate that gives half-maximal velocity. On to `CN1CC(=O)NC1=N` [creatinine], for which the Vmax in data set [17] (creatinine transport by OAT2) is 117 × 10^4 pmol/min per mRNA copy number; in [19] (creatinine transport by MATE1), >2 × 10^4 pmol/min per mRNA copy number; in data set [21] (creatinine transport by MATE2-K) it was >20 × 10^4 pmol/min per mRNA copy number. The “Transport rate for OAT2 relative to OCT2” value in [17] (physiological creatinine concentration (100 μmol/l), faster than OCT2) was determined as 4.7 fold. In addition, the “Transport rate for OAT2 relative to OCT3” value in [17] (physiological creatinine concentration (100 μmol/l), faster than OCT3) is given as 2.3 fold. Besides, in [18], the “OAT3-dependent transport of creatinine” value is “no OAT3-dependent transport of creatinine was observed”. Besides, the Km in data set [19] (human, transiently transfected MDCKII cells expressing MATE1) is over 2000 µM; in [21] (human, transiently transfected MDCKII cells expressing MATE2-K), over 2000 µM. Besides, the “Increase in creatinine accumulation over mock transfection” value in [20] is 60%.
